According to ChEMBL document CHEMBL1795201, “Substituted N-aryl-6-pyrimidinones: a new class of potent, selective, and orally active p38 MAP kinase inhibitors” (Bioorg Med Chem Lett, 2011):
≈ marks a conversion by molar mass, not a printed value.

Assays:
[1] = Metabolic stability in human liver microsomes at 2 uM after 45 mins by LC-MS analysis in presence of NADPH; format: ADME, Microsome; conditions: read-out: Stability
In short: (§1)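 Test compound at 2 μM incubated with liver microsomes (human or rat), NADPH and buffer at 37 °C for 45 min; samples processed by precipitation, then LC-MS measured percent parent compound remaining.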

[2] = Metabolic stability in rat liver microsomes at 2 uM after 45 mins by LC-MS analysis in presence of NADPH; format: ADME, Microsome; conditions: read-out: Stability; in short: as §1
[3] = Aqueous solubility of the compound in amorphous form at pH 6.5; format: physicochemical
In short: (§2)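 Aqueous solubility measured at pH 6.5, expressed in µg/mL.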

[4] = Clearance in rat at 0.2 mg/kg, iv; format: ADME, organism-based; design: dose 0.2 mg/kg, route intravenous; conditions: in vivo
[5] = Volume of distribution at steady state in rat at 0.2 mg/kg, iv; format: ADME, organism-based; design: dose 0.2 mg/kg, route intravenous; conditions: in vivo, read-out: Vdss
[6] = Half life in rat at 0.2 mg/kg, iv; format: ADME, organism-based; design: dose 0.2 mg/kg, route intravenous; conditions: in vivo
[7] = Oral bioavailability in rat at 0.2 mg/kg; format: ADME, organism-based; conditions: in vivo
[8] = Lipophilicity, log P of the compound; format: physicochemical; conditions: octanol/water
[9] = Clearance in dog at 1 mg/kg, iv; format: ADME, organism-based, Canis lupus familiaris; design: dose 1 mg/kg, route intravenous; conditions: in vivo
[10] = Volume of distribution at steady state in dog at 1 mg/kg, iv; format: ADME, organism-based, Canis lupus familiaris; design: dose 1 mg/kg, route intravenous; conditions: in vivo, read-out: Vdss
[11] = Half life in dog at 1 mg/kg, iv; format: ADME, organism-based, Canis lupus familiaris; design: dose 1 mg/kg, route intravenous; conditions: in vivo
[12] = Oral bioavailability in dog at 1 mg/kg; format: ADME, organism-based, Canis lupus familiaris; conditions: in vivo
[13] = Aqueous solubility of the compound in crystalline form at pH 6.5; format: physicochemical; conditions: aqueous medium; in short: as §2
[14] = Apparent permeability in human Caco2 cells; format: ADME, cell-based; conditions: Caco-2
[15] = Oral bioavailability in rat at 5 mg/kg administered as suspension; format: ADME, organism-based; conditions: in vivo
In short: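 Rats dosed orally at 5 mpk with compound given as a suspension; bioavailability reported as oral BA (suspension).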

[16] = aqueous medium, read-out: solubility

| Structure (SMILES) | remaining at 0.75 h, 2 µM [1] [%] | remaining at 0.75 h, 2 µM [2] [%] | solubility [3, 16] [µg/mL] | also measured |
| --- | --- | --- | --- | --- |
| Cc1ccc(C(=O)NCCO)cc1-n1cnc(OCc2ccc(F)cc2F)c(Cl)c1=O | 99 | 97 | 51 (≈ 113 µM) | clearance [4]: 3.19 mL/min/kg; Vd [5]: 1.32 L/kg; half-life [6]: 6.5 h; bioavailability [7]: 99%; logP [8]: 1.65; clearance [9]: 1.59 mL/min/kg; Vd [10]: 0.986 L/kg; half-life [11]: 8.7 h; bioavailability [12]: 67%; solubility [13]: 23 µg/mL (≈ 51.1 µM); Papp [14]: 7.99 ×10⁻⁶ cm/s; bioavailability [15]: 99% |
| Cc1ccc(C(=O)NCC(N)=O)cc1-n1cnc(OCc2ccc(F)cc2F)c(Cl)c1=O | 100 | 100 | 14 (≈ 30.2 µM) |  |
| Cc1ccc(C(=O)NC[C@@H](O)CO)cc1-n1cnc(OCc2ccc(F)cc2F)c(Cl)c1=O | 97 | 100 | 163 (≈ 340 µM) |  |
| Cc1ccc(C(=O)NC[C@H](C)CO)cc1-n1cnc(OCc2ccc(F)cc2F)c(Cl)c1=O | 96 | 85 | 94 (≈ 197 µM) |  |
| Cc1ccc(C(=O)N[C@H](C)C(N)=O)cc1-n1cnc(OCc2ccc(F)cc2F)c(Cl)c1=O | 77 | 72 | 147 (≈ 308 µM) |  |
| Cc1ccc(C(=O)NCCO)cc1-n1cnc(OCc2ccc(F)cc2F)c(C)c1=O | 84 | 99 | 28 (≈ 65.2 µM) |  |
| CCc1c(OCc2ccc(F)cc2F)ncn(-c2cc(C(=O)NCCO)ccc2C)c1=O | 76 | 92 | 20 (≈ 45.1 µM) |  |
| Cc1ccc(C(=O)NCCO)cc1-n1cnc(OCc2ccc(F)cc2F)c(Br)c1=O |  |  |  | solubility ([3]; buffer): Insoluble |
| CNC(=O)c1ccc(C)c(-n2c(C)cc(OCc3ccc(F)cc3F)c(Br)c2=O)c1 [PH-797804] |  |  |  | logP [8]: 3.35; solubility [13]: 10 µg/mL (≈ 21 µM); Papp [14]: 15.9 ×10⁻⁶ cm/s; bioavailability [15]: 9.3% |
